Consider 1 compound from ChEMBL document CHEMBL4613214, “In Vitro Activation of Cytochrome P450 46A1 (CYP46A1) by Efavirenz-Related Compounds” (J Med Chem, 2020).

For experiment [1], the system named is Cholesterol 24-hydroxylase (Homo sapiens), Q9Y6A2 [UNDEFINED MUTATION]. Put plainly: Binding affinity to substrate bound recombinant human C-terminal 4His-tagged CYP46A1 delta(2 to 50) mutant expressed in Escherichia coli assessed as Koff rate of cholesterol by stopped-flow spectrophotometric method. The method in brief: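 Release rate was measured by stopped-flow chase at 23 °C. A prebound complex (4 μM CYP46A1 plus 4 μM cholesterol, 50 mM KPi pH 7.2, 100 mM NaCl) was mixed with excess clotrimazole (40 μM). The rise in Δ(A437−A416) was followed, and 8–12 traces were averaged and fitted. Values are mean ± SD of three independent experiments.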
Cholesterol 24-hydroxylase (Homo sapiens), Q9Y6A2 [UNDEFINED MUTATION], sequence (Q9Y6A2 whole entry, looked up, stated change not applied): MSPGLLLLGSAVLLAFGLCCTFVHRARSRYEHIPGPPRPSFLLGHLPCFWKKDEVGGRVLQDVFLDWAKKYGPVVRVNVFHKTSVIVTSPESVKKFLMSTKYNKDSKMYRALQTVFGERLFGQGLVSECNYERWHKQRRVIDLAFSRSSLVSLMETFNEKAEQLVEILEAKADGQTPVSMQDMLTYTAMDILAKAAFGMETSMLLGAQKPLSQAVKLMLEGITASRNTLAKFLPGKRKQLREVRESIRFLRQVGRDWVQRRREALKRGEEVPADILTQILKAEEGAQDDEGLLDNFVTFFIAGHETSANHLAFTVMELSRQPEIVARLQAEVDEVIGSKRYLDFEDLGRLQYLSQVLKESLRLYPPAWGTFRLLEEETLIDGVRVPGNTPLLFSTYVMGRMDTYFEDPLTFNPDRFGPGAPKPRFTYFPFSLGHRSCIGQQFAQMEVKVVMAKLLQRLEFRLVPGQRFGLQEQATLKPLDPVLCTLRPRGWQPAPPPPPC

The test system is the same in experiment [2]. In words: Activation of recombinant human C-terminal 4His-tagged CYP46A1 delta(2 to 50) mutant expressed in Escherichia coli at 20 uM using cholesterol as substrate measured after 30 mins in presence of cytochrome P450 oxidoreductase by gas chromatography-mass spectrometry relative to control. The gist of the method:
(§1)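 Fixed 20 μM test compound (final, 2% methanol) with 0.5 μM purified Δ(2-50)CYP46A1 (wild type or mutant) and 1.0 μM rat P450 oxidoreductase. Buffer: 50 mM KPi pH 7.2, 100 mM NaCl, 40 μg/mL dilauroylphosphatidylcholine, 40 μM cholesterol, catalase, NADPH-regenerating system. Run 30 min at 37 °C. 24-Hydroxycholesterol measured by GC-MS against a deuterated internal standard. Fold activation over no-activator control; mean ± SD, three independent experiments.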

Experiment [3] is filed under the species Homo sapiens. Put plainly: Activation of recombinant human C-terminal 4His-tagged CYP46A1 delta(2 to 50) F405A mutant expressed in Escherichia coli at 20 uM using cholesterol as substrate measured after 30 mins in presence of cytochrome P450 oxidoreductase by gas chromatography-mass spectrometry. The gist of the method: as §1
In experiment [4] the test system is Cholesterol 24-hydroxylase (Homo sapiens), Q9Y6A2 [UNDEFINED MUTATION]. In words: Binding affinity to substrate free recombinant human C-terminal 4His-tagged CYP46A1 delta(2 to 50) mutant expressed in Escherichia coli assessed as Kon rate of cholesterol by stopped-flow spectrophotometric method.
Experiment [5] has the same test system. Put plainly: Binding affinity to recombinant human C-terminal 4His-tagged CYP46A1 delta(2 to 50) mutant expressed in Escherichia coli at 15 to 30 uM in absence of substrate by UV-spectrophotometric method. The gist of the method: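 Stopped-flow rapid-scanning spectrophotometry at 23 °C. Substrate-free CYP46A1 (4 μM, in 50 mM KPi pH 7.2 with 100 mM NaCl) was mixed with an equal volume of compound in the same buffer. Spectra were collected over 330–570 nm, and binding rates (kobserved) were fitted.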

Experiment [6] shares this test system. In words: Binding affinity to recombinant human C-terminal 4His-tagged CYP46A1 delta(2 to 50) mutant expressed in Escherichia coli at 2 uM in presence of substrate by UV-spectrophotometric method. The gist of the method:
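Stopped-flow rapid-scanning spectrophotometry at 23 °C in 50 mM KPi pH 7.2 with 100 mM NaCl. A premixed 4 μM CYP46A1·4 μM cholesterol complex was mixed with compound, and spectral changes were followed over 330–570 nm.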

Experiment [7] is filed under the species Homo sapiens. Put plainly: Activation of recombinant human C-terminal 4His-tagged CYP46A1 delta(2 to 50) K358A mutant expressed in Escherichia coli at 20 uM using cholesterol as substrate measured after 30 mins in presence of cytochrome P450 oxidoreductase by gas chromatography-mass spectrometry. The gist of the method:
as §1

The species entered for experiment [8] is Homo sapiens. Put plainly: Activation of recombinant human C-terminal 4His-tagged CYP46A1 delta(2 to 50) Y427A mutant expressed in Escherichia coli at 20 uM using cholesterol as substrate measured after 30 mins in presence of cytochrome P450 oxidoreductase by gas chromatography-mass spectrometry. The method in brief:
as §1

Experiment [9] has as its target Cholesterol 24-hydroxylase (Homo sapiens, UniProt Q9Y6A2). Put plainly: Binding affinity to recombinant human C-terminal 4His-tagged CYP46A1 delta(2 to 50) mutant expressed in Escherichia coli in absence of substrate at 24 degC by stopped-flow spectrophotometric method.
The species named for experiment [10] is Homo sapiens. Put plainly: Activation of recombinant human C-terminal 4His-tagged CYP46A1 delta(2 to 50) Y427F mutant expressed in Escherichia coli at 20 uM using cholesterol as substrate measured after 30 mins in presence of cytochrome P450 oxidoreductase by gas chromatography-mass spectrometry. The method in brief: as §1
The species named for experiment [11] is Homo sapiens. In words: Activation of recombinant human C-terminal 4His-tagged CYP46A1 delta(2 to 50) K358L mutant expressed in Escherichia coli at 20 uM using cholesterol as substrate measured after 30 mins in presence of cytochrome P450 oxidoreductase by gas chromatography-mass spectrometry. The method in brief: as §1
Experiment [12] is filed under the species Homo sapiens. In words: Activation of recombinant human C-terminal 4His-tagged CYP46A1 delta(2 to 50) F416A mutant expressed in Escherichia coli at 20 uM using cholesterol as substrate measured after 30 mins in presence of cytochrome P450 oxidoreductase by gas chromatography-mass spectrometry. The method in brief:
as §1

Experiment [13] is filed under the species Homo sapiens. In words: Activation of recombinant human C-terminal 4His-tagged CYP46A1 delta(2 to 50) R415A mutant expressed in Escherichia coli at 20 uM using cholesterol as substrate measured after 30 mins in presence of cytochrome P450 oxidoreductase by gas chromatography-mass spectrometry. The gist of the method: as §1
Experiment [14] concerns Cholesterol 24-hydroxylase (Homo sapiens), Q9Y6A2 [UNDEFINED MUTATION]. Put plainly: Activation of recombinant human C-terminal 4His-tagged CYP46A1 delta(2 to 50) mutant expressed in Escherichia coli at 20 uM using cholesterol as substrate measured after 30 mins in presence of cytochrome P450 oxidoreductase and L-Glu by gas chromatography-mass spectrometry relative to control. The method in brief: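 Co-incubation of 100 μM L-Glu with 20 μM test compound, 0.5 μM Δ(2-50)CYP46A1 and 1.0 μM P450 oxidoreductase. Buffer: 50 mM KPi pH 7.2, 100 mM NaCl, phospholipid, 40 μM cholesterol, NADPH-regenerating system. Run 30 min at 37 °C. 24-Hydroxycholesterol measured by GC-MS with a deuterated internal standard. Fold activation relative to control; mean ± SD of three experiments.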

For experiment [15], the species on record is Homo sapiens. In words: Activation of recombinant human C-terminal 4His-tagged CYP46A1 delta(2 to 50) K358R mutant expressed in Escherichia coli at 20 uM using cholesterol as substrate measured after 30 mins in presence of cytochrome P450 oxidoreductase by gas chromatography-mass spectrometry. The gist of the method:
as §1

Calls of active or inactive are those of the source. The rule behind the calls is not given here.

Cholesterol 24-hydroxylase, sequence (Q9Y6A2 whole entry, looked up, stated change not applied): as above

Broadly, the Kd is the concentration at which binding is half-saturated. Consider `O=C1Nc2c(O)cc(Cl)cc2C(C#CC2(O)CC2)(C(F)(F)F)O1` (racemic), for which the results for the K in experiment [1] and in experiment [4] were 3.6 s⁻¹ and 0.7 ×10⁶ /M/s, respectively. Further, the values for the fold change (FC) in [2] and in experiment [14] were 6.1 and 4.8, respectively. Further, the outcome (in the experiment filed under Homo sapiens [3]; in [5]; in [6]; in the experiment filed under Homo sapiens [13]) was inactive. The outcome in the experiment filed under Homo sapiens [7], in the experiment filed under Homo sapiens [8], in the experiment filed under Homo sapiens [10], in the experiment filed under Homo sapiens [11], in the experiment listed under Homo sapiens [12] and in the experiment filed under Homo sapiens [15] was Active. Further, the Kd in experiment [9] is 5 µM.
